# Measurements collected from several papers.
# Compare with care: the assays were run in different laboratories.
# JAK3 JH1: Tyrosine-protein kinase JAK3, JH1 (JAK3, Homo sapiens, UniProt P52333)
# JAK3: Tyrosine-protein kinase JAK3 (JAK3, Homo sapiens, UniProt P52333)
SMILES,target,observed,mode,technique,tested at,quantity,value
COc1ccc2c(c1)O[C@H](c1ccc(OC)c(OC)c1)C[C@@H]2NC(=O)C1(c2ccc3c(c2)OC(F)(F)O3)CC1,JAK3 JH1,cell-free assay,,competition with immobilised ligand,1 µM,remaining binding,100%
C[C@H]1CCN(c2nccc(-c3cnn4ncccc34)n2)C1,JAK3 JH1,cell-free assay,,,1 µM,remaining signal,84%
CCN(CC)CCNC(=O)c1c(C)[nH]c(/C=C2\C(=O)Nc3ccc(F)cc32)c1C,JAK3,enzyme activity,inhibitor,,10 µM,inhibition,69%
O=C(Nc1cnc(Oc2ccc(F)cc2)nc1)N1CCc2ncccc2[C@@H]1c1ccc(F)cc1,JAK3 JH1,cell-free assay,,competition with immobilised ligand,1 µM,remaining binding,91%
Cc1cc(NC(=O)c2cccc3cc(-c4cccc5[nH]nc(N)c45)ccc23)ccc1F,JAK3,enzyme activity,inhibitor,,0.1 µM,activity vs control,94%
COc1cccc(CNC(=O)c2nc3scc(COCc4ccc(C(=O)O)cc4)c3c(=O)[nH]2)c1,JAK3 JH1,cell-free assay,,competition with immobilised ligand,1 µM,remaining binding,78.4%
O=C(Nc1cnn(-c2csc(C(=O)NC3COC3)c2)c1)Nc1ccccc1Cl,JAK3,enzyme activity,inhibitor,,5 µM,remaining activity,102%
O=C1Nc2ccc(Cl)cc2C1=Cc1cc(Cl)c(O)c(Cl)c1,JAK3,cell-free assay,,,0.5 µM,remaining signal,100%
CC(C)(C)c1nc(-c2cccc(NS(=O)(=O)c3c(F)cccc3F)c2F)c(-c2ccnc(N)n2)s1,JAK3,enzyme activity,inhibitor,radiometric,1 µM,remaining activity,115%
COc1cc(/C=C/C(=O)CC(=O)/C=C/c2ccc(O)c(OC)c2)ccc1O,JAK3,enzyme activity,inhibitor,,1 µM,activity vs control,104%
CCN(CC)c1ccc(C2=NNC(=O)CC2C)cc1[N+](=O)[O-] (stereo not shown),JAK3,enzyme activity,inhibitor,,10 µM,remaining activity,134%
CC(C)(O)[C@H]1CC[C@H](Nc2ccc3ncc(-c4cccc(C(F)(F)F)c4)n3n2)CC1,JAK3,enzyme activity,inhibitor,,1 µM,remaining activity,84.8%
CNC(=O)c1cc(Oc2ccc(NC(=O)Nc3ccc(Cl)c(C(F)(F)F)c3)cc2)ccn1,JAK3,cell-free assay,,,0.5 µM,remaining signal,99.4%
CCCOc1ccc(OC)c(F)c1C(=O)c1ccc(C(=O)N[C@@H]2CNC[C@H]2NC(=O)c2ccc3[nH]ncc3c2)cc1,JAK3,enzyme activity,inhibitor,,10 µM,remaining activity,19%
COc1cc2ncnc(Nc3ccc(Oc4ccccc4)c(C)c3C)c2cc1OC,JAK3,enzyme activity,inhibitor,,1 µM,inhibition,5%
O=C(O)c1cc(-c2ccc(C3CCNCC3)cc2)c2ccc(-c3ccc(C(F)(F)F)cc3)cc2c1,JAK3 JH1,cell-free assay,,competition with immobilised ligand,1 µM,remaining binding,100%
Nc1ncnc2occ(-c3ccc(NC(=O)Nc4cc(C(F)(F)F)ccc4F)cc3)c12,JAK3 JH1,cell-free assay,inhibitor,,20 µM,remaining signal,4.3%
COc1cc2nccc(Oc3ccc(NC(=O)c4c5n(n(-c6ccc(F)cc6)c4=O)CCCC5)cc3)c2cc1OC,JAK3,enzyme activity,inhibitor,,0.1 µM,inhibition,-18%
CCC(=N\O)/C(C)=C/c1ccc(F)cc1,JAK3 JH1,cell-free assay,,competition with immobilised ligand,1 µM,remaining binding,80%
